According to ChEMBL document CHEMBL4425120, “N1-Azinylsulfonyl-1H-indoles: 5-HT6 Receptor Antagonists with Procognitive and Antidepressant-Like Properties” (ACS Med Chem Lett, 2016):
Calls of active or inactive are those of the source. The calls are words filed in the database; no cut-off is given here.

Experiments:
[1] = system: Rattus norvegicus; experiment: Cognitive enhancing effect in Sprague-Dawley rat assessed as reversal of PCP induced memory deficit at 0.3 to 1 mg/kg, ip administered 1 hour and 15 mins before familiarization phase by novel object recognition test; assay type: functional, organism-based
Outline: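 Novel object recognition in rats with PCP-induced memory deficit; compounds given i.p.; groups compared with vehicle and with PCP; N = 7–12 animals per group; mean ± SEM.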

[2] = system: Rattus norvegicus; experiment: Antidepressant activity in Sprague-Dawley rat assessed as increase in climbing time at 3 mg/kg, ip adminstered 60 mins prior to testing measured for 5 mins by forced swimming test; assay type: functional, organism-based
Outline: (§1)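 Modified forced swim test in rats, compounds given i.p.; immobility and climbing times scored against a vehicle-treated group; N = 7–8 animals per group; mean ± SEM.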

[3] = Toxicity in Sprague-Dawley rat assessed as effect on locomotory activity at 0.3 to 3 mg/kg, ip measured for 5 mins by open field test; assay type: organism-based; details: in vivo
[4] = system: Rattus norvegicus; experiment: Antianxietic activity in ip dosed Wistar rat assessed as increase in number of licks accepted measured for 5 mins by Vogel conflict drinking test; assay type: functional; details: read-out: MED
[5] = system: Rattus norvegicus; experiment: Antianxietic activity in ip dosed Wistar rat assessed as increase in number of shocks accepted measured for 5 mins by Vogel conflict drinking test; assay type: functional; details: read-out: MED
[6] = target: 5-hydroxytryptamine receptor 6 (Rattus norvegicus, UniProt P31388); experiment: Displacement of [3H]Lu AE60157 from rat brain 5-HT6 receptor
[7] = system: Rattus norvegicus; experiment: Antidepressant activity in Sprague-Dawley rat assessed as reduction in immobility time at 3 mg/kg, ip adminstered 60 mins prior to testing measured for 5 mins by forced swimming test; assay type: functional, organism-based; outline: as §1
[8] = target: T1, 5-hydroxytryptamine receptor 6 (Homo sapiens, UniProt P50406); experiment: Displacement of [3H]-LSD from human 5-HT6 receptor expressed in HEK293 cells by microbeta liquid scintillation counting; assay type: cell-based
Outline: (§2)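 Ki values reported as the mean of two independent radioligand binding experiments.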

[9] = target: T2, 5-hydroxytryptamine receptor 1A (Homo sapiens, UniProt P08908); experiment: Displacement of [3H]-8-OH-DPAT from human 5-HT1A receptor expressed in HEK293 cells by microbeta liquid scintillation counting; assay type: cell-based; outline: as §2
T2 sequence (P08908 whole entry): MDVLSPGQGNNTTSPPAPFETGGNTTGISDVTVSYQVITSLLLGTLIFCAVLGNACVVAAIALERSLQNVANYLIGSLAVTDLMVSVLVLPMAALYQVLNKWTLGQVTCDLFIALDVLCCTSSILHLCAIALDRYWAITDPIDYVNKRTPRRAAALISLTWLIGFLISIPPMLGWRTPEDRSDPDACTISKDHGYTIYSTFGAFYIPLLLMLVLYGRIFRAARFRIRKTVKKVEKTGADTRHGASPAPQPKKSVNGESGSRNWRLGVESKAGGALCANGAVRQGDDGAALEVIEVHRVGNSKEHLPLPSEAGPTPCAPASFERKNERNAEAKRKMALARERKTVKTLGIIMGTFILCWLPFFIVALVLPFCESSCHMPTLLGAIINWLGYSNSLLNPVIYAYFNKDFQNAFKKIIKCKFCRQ

[10] = target: 5-hydroxytryptamine receptor 2A (Homo sapiens, UniProt P28223); experiment: Displacement of [3H]-Ketanserin from human 5-HT2A receptor expressed in HEK293 cells by microbeta liquid scintillation counting; assay type: cell-based; outline: as §2
[11] = target: 5-hydroxytryptamine receptor 7 (Homo sapiens, UniProt P34969); experiment: Displacement of [3H]-5-CT from human 5-HT7B receptor expressed in HEK293 cells by microbeta liquid scintillation counting; assay type: cell-based; outline: as §2
[12] = target: D(2) dopamine receptor (Homo sapiens, UniProt P14416); experiment: Displacement of [3H]-Raclopride from human D2L receptor expressed in HEK293 cells by microbeta liquid scintillation counting; assay type: cell-based; outline: as §2
[13] = organism: Homo sapiens; experiment: Selectivity ratio of Ki for human 5-HT1A receptor expressed in HEK293 cells to Ki for human 5-HT6 receptor expressed in HEK293 cells; assay type: cell-based
[14] = organism: Homo sapiens; experiment: Selectivity ratio of Ki for human 5-HT2A receptor expressed in HEK293 cells to Ki for human 5-HT6 receptor expressed in HEK293 cells; assay type: cell-based
[15] = organism: Homo sapiens; experiment: Selectivity ratio of Ki for human 5-HT7B receptor expressed in HEK293 cells to Ki for human 5-HT6 receptor expressed in HEK293 cells; assay type: cell-based
[16] = organism: Homo sapiens; experiment: Selectivity ratio of Ki for human D2L receptor expressed in HEK293 cells to Ki for human 5-HT6 receptor expressed in HEK293 cells; assay type: cell-based
[17] = target: T1, 5-hydroxytryptamine receptor 6; experiment: Inhibition of 5-HT6 receptor (unknown origin)

T1 sequence (P50406 whole entry): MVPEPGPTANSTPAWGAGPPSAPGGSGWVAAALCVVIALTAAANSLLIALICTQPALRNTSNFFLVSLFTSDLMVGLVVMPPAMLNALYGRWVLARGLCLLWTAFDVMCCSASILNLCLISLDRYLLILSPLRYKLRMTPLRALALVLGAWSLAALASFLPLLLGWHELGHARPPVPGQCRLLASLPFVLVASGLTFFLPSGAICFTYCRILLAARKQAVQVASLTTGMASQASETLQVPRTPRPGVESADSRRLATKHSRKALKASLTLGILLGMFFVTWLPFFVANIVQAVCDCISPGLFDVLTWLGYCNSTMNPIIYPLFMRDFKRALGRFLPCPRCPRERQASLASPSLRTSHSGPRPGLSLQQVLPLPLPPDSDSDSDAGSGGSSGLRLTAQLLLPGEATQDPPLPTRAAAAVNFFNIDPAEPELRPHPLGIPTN
Sequence of 5-hydroxytryptamine receptor 2A (P28223 whole entry): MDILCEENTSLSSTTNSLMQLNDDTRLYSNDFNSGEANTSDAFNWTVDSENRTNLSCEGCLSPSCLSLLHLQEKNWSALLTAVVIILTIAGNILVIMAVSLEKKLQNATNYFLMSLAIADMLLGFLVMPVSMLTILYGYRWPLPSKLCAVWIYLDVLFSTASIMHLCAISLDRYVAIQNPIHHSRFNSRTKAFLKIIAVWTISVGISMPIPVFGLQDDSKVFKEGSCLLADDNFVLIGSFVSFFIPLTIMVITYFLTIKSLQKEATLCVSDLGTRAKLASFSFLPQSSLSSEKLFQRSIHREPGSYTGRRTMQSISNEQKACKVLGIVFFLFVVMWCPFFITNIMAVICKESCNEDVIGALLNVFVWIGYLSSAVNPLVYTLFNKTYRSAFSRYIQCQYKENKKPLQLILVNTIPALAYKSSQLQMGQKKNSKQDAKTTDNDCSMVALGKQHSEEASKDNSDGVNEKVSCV
Sequence of 5-hydroxytryptamine receptor 7 (P34969 whole entry): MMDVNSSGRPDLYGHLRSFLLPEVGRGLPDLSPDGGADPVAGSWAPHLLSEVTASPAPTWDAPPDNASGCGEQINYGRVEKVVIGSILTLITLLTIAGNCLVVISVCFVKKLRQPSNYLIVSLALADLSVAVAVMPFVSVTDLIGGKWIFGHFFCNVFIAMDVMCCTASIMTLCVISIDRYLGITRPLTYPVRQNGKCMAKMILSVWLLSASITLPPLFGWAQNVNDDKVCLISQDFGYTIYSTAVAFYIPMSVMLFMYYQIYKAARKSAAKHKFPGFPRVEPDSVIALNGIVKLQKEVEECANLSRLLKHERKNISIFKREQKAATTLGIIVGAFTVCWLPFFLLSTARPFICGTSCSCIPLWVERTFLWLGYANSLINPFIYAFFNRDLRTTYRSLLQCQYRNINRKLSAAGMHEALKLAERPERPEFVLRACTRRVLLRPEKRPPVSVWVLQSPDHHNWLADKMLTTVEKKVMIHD
Sequence of D(2) dopamine receptor (P14416 whole entry): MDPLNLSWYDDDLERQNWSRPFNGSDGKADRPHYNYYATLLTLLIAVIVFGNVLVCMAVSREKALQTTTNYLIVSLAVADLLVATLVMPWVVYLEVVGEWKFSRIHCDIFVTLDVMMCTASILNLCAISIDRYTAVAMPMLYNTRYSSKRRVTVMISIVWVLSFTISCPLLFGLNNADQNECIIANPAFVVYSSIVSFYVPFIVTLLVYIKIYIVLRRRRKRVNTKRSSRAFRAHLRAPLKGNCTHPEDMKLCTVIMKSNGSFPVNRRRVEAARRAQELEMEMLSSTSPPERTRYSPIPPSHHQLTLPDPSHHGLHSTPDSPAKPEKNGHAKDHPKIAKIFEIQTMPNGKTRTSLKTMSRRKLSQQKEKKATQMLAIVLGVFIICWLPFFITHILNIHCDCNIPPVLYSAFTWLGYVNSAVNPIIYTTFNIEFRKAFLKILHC
Sequence of 5-hydroxytryptamine receptor 6 (Rattus norvegicus, UniProt P31388) (P31388 whole entry): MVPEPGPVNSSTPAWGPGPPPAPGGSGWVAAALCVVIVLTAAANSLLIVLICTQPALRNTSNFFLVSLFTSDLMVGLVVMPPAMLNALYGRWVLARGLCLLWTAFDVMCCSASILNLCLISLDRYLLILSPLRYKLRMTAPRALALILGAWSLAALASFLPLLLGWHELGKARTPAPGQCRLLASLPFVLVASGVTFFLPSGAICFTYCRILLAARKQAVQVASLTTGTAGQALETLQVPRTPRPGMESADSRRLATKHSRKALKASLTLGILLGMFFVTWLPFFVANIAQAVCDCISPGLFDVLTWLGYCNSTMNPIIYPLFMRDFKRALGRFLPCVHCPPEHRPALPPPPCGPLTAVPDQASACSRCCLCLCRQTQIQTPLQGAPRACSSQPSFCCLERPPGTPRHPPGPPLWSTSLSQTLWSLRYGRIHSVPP

For `O=S(=O)(c1ccccc1)c1cnc2c(N3CCNCC3)cccc2c1` [INTEPIRDINE], the Activity [1] was “Active”, the Activity [2] was “Active” and the Activity [3] was “Non-Toxic”. For the same compound, the minimal effective dose [4] was 3 mg/kg, the minimal effective dose [5] was 3 mg/kg and the Ki [6] was 0.234 nM. For the same compound, the Activity [7] was “Active”.
`COc1ccc2c(c1)c(C1=CCNCC1)cn2S(=O)(=O)c1cccc2ncccc12` gave a Ki [8] of 4 nM, a Ki [9] of 2940 nM and a Ki [10] of 1550 nM. It also gave a Ki [11] of 2350 nM, a Ki [12] of 302 nM and a Ratio Ki [13] of 70. The Ratio Ki [14] was 70, the Ratio Ki [15] was 70 and the Ratio Ki [16] was 70.
In the case of `O=S(=O)(c1ccc2ncccc2c1)n1cc(C2=CCNCC2)c2ccccc21`, the Ki [8] is reported as 20 nM, the Ki [9] is reported as 1870 nM and the Ki [10] is reported as 1410 nM. The Ki [11] was 6660 nM, the Ki [12] was 1410 nM and the Ratio Ki [13] was 70. It also gave a Ratio Ki [14] of 70, a Ratio Ki [15] of 70 and a Ratio Ki [16] of 70.
Work on `Cc1c(C2=CCNCC2)c2ccccc2n1S(=O)(=O)c1ccc2cccnc2c1` yielded a Ki [8] of 18 nM.
For `O=S(=O)(c1cnc2ccccc2c1)n1cc(C2=CCNCC2)c2cc(Cl)ccc21`, the Ki [8] was 11 nM.
`O=S(=O)(c1ccc2ncccc2c1)n1cc(C2=CCNCC2)c2ccc(Cl)cc21` showed a Ki [8] of 112 nM.
For `O=S(=O)(c1cncc2ccccc12)n1cc(C2=CCNCC2)c2ccccc21`, the Ki [8] was 5 nM.
For `COc1ccc2c(c1)c(C1CCNCC1)cn2S(=O)(=O)c1cncc2ccccc12`, the Ki [8] was 24 nM.
For `O=S(=O)(c1ccc2cccnc2c1)n1cc(C2=CCNCC2)c2cc(Cl)ccc21`, the Ki [8] was 9 nM, the Ki [9] was 2470 nM and the Ki [10] was 2590 nM. For the same compound, the Ki [11] was 7320 nM, the Ki [12] was 1170 nM and the Ratio Ki [13] was 70. For the same compound, the Ratio Ki [14] was 70, the Ratio Ki [15] was 70 and the Ratio Ki [16] was 70.
`COc1ccc2c(c1)c(C1=CCNCC1)cn2S(=O)(=O)c1cnc2ccccc2c1` gave a Ki [8] of 8 nM.
With `CCCN1CC=C(c2cn(S(=O)(=O)c3ccc4cccnc4c3)c3ccc(OC)cc23)CC1` the Ki [8] was 247 nM.
With `O=S(=O)(c1cncc2ccccc12)n1cc(C2=CCNCC2)c2cc(Cl)ccc21` the Ki [8] was 18 nM.
Compound `O=S(=O)(c1ccc2cccnc2c1)n1cc(C2=CCNCC2)c2ccc(Cl)cc21` has a Ki [8] of 22 nM.
Work on `Cc1c(C2=CCNCC2)c2ccccc2n1S(=O)(=O)c1cc2ccccc2cn1` yielded a Ki [8] of 20 nM.
With `COc1ccc2c(c1)c(C1=CCN(C)CC1)cn2S(=O)(=O)c1ccc2cccnc2c1` the Ki [8] was 82 nM.
`CCCCN1CC=C(c2cn(S(=O)(=O)c3ccc4cccnc4c3)c3ccc(OC)cc23)CC1` gave a Ki [8] of 219 nM.
In the case of `CSc1nn2c(C)cc(C)nc2c1S(=O)(=O)c1ccccc1`, the Ki [17] is reported as 2.1 nM.
`O=S(=O)(c1ccc2cccnc2c1)n1cc(C2=CCNCC2)c2ccccc21` gave a Ki [8] of 7 nM.
`O=S(=O)(c1cccc2ncccc12)n1cc(C2=CCNCC2)c2cc(Cl)ccc21` gave a Ki [8] of 11 nM.
For `O=S(=O)(c1cnc2ccccc2c1)n1cc(C2=CCNCC2)c2ccc(Cl)cc21`, the Ki [8] was 37 nM.
Compound `COc1ccc2c(c1)c(C1=CCNCC1)cn2S(=O)(=O)c1cc2ccccc2cn1` has a Ki [8] of 6 nM.
`O=S(=O)(c1cc2ccccc2cn1)n1cc(C2=CCNCC2)c2ccc(Cl)cc21` showed a Ki [8] of 102 nM.
For `O=S(=O)(c1cc2ccccc2cn1)n1cc(C2=CCNCC2)c2ccccc21`, the Ki [8] was 12 nM.
`O=S(=O)(c1cnc2ccccc2c1)n1cc(C2=CCNCC2)c2ccccc21` showed a Ki [8] of 13 nM.
For `COc1ccc2c(c1)c(C1CCNCC1)cn2S(=O)(=O)c1ccc2cccnc2c1`, the Ki [8] was 30 nM.
Work on `COc1ccc2c(c1)c(C1=CCNCC1)cn2S(=O)(=O)c1ccc2ncccc2c1` yielded a Ki [8] of 14 nM.
